Laboratory results from article PMC8148061 (Acta Pharmaceutica Sinica. B, 2020).
“Also recorded” adds a separate entry of the source.

Key:
Bcr-Abl^T315I = Bcr-Abl^T315I (Homo sapiens, UniProt P00519+P11274, T315I); assay: Western blot degradation study in Ba/F3 cells expressed Bcr-Abl^T315I; format: cell-based
K562 = assay: Antiproliferation cell assay; format: cell-based, human; details: Homo sapiens, K562, 72 h, read-out: Cellular inhibition IC50 K562
In short: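 K562 (ATCC) cells were grown in RPMI-1640 with 10% FBS, penicillin, streptomycin and 2 mmol/L glutamine at 37 °C in humidified CO2. Log-phase cells were seeded at ~3000/well, rested overnight, then exposed to test compound or vehicle for 72 h (10 mmol/L DMSO stocks). CCK-8 was read as OD450−OD650, with viability normalised to no-cell blank and vehicle wells. IC50 came from concentration–response curve fitting, mean ± SD.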

Ba/F3 Bcr-Abl^WT = assay: Antiproliferation cell assay; format: cell-based; details: Mus musculus, BaF3, 72 h, read-out: Cellular inhibition IC50 Ba/F3 Bcr-Abl^WT
Ba/F3 Bcr-Abl^T315I = assay: Antiproliferation cell assay; format: cell-based; details: Mus musculus, BaF3, 72 h, read-out: Cellular inhibition IC50 Ba/F3 Bcr-Abl^T315I
Bcr-Abl^WT = Bcr-Abl^WT (Homo sapiens, UniProt P00519+P11274); assay: Western blot degradation study in K562 cells; format: cell-based; details: 100 nmol/L, time-course
[1] = molecular target: Bcr-Abl^T315I / CRBN E3 ligase (UniProt P00519+P11274+Q8C7D2, T315I); assay: Co-immunoprecipitation in Ba/F3 Bcr-Abl^T315I cells; format: cell-based; details: 24 h treatment
In short: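 After 24 h exposure to a range of test compound concentrations, cells were lysed on ice in RIPA with protease and phosphatase inhibitors. Protein was BCA-quantified and equalised; ~4/5 of each lysate went to IP and the rest served as input. Anti-c-Abl antibody was added overnight at 4 °C, then protein A+G agarose for 2 h at 4 °C. Beads were washed five times in RIPA without inhibitors, and complexes were immunoblotted for CRBN.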

[2] = Pharmacokinetics in mice, single i.p. injection; format: in vivo, ICR mice; details: 20 mg/kg
[3] = system: Ba/F3 Bcr-Abl^T315I xenograft; assay: In vivo antitumor efficacy, Ba/F3 Bcr-Abl^T315I xenograft model; set-up: species or system CB17-SCID mice
In short: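 Ba/F3 Bcr-AblT315I cells in normal saline were implanted s.c. in the right flank of CB17-SCID mice (2 × 10^6 cells/0.1 mL). Mice were randomised at mean tumour volume 100–200 mm3 and dosed i.p. every two days at 10 or 20 mg/kg. Vehicle was 5% DMSO + 10% solutol + 85% saline. Body weight and tumour volume (L × W²/2) were recorded every two days. Terminal tumours were formalin-fixed, paraffin-sectioned and TUNEL-stained.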

Cc1ccc(C(=O)Nc2ccc(CN3CCN(CCCCCCC(=O)Nc4cccc5c4C(=O)N(C4CCC(=O)NC4=O)C5=O)CC3)c(C(F)(F)F)c2)cc1C#Cc1cnc2[nH]ncc2c1 (stereo not shown) [compound 7o, 3-((1H-Pyrazolo[3,4-b]pyridin-5-yl)ethynyl)-N-(4-((4-(7-((2-(2,6-dioxopiperidin-3-yl)-1,3-dioxoisoindolin-4-yl)amino)-7-oxoheptyl)piperazin-1-yl)methyl)-3-(trifluoromethyl)phenyl)-4-methylbenzamide]
DR against Ba/F3 Bcr-Abl^T315I (%) 100 nmol/L (Bcr-Abl^T315I; 100 nmol/L, 24 h treatment, Western blot): 69.89%
treatment time after which Bcr-Abl^T315I protein level was substantially reduced (Bcr-Abl^T315I; 100 nmol/L, time-course): 6 h
DR against Ba/F3 Bcr-Abl^T315I (%) 300 nmol/L (Bcr-Abl^T315I; 300 nmol/L, 24 h treatment, Western blot): 94.23%
Bcr-Abl^T315I degradation after preincubation with proteasome inhibitor MG132 (Bcr-Abl^T315I; 20 μmol/L MG132, then 7o 24 h at 100 and 300 nmol/L): successfully rescue
treatment time of maximum degradation (Bcr-Abl^T315I; Ba/F3 Bcr-Abl^T315I, time-course): 24 h
IC50 (K562): 7.7 ± 1.8 nM
IC50 (Ba/F3 Bcr-Abl^WT): 4.2 ± 0.2 nM
IC50 (Ba/F3 Bcr-Abl^T315I): 26.8 ± 9.7 nM
treatment time after which Bcr-Abl^WT was substantially reduced in K562 cells (Bcr-Abl^WT): 36 h
mechanism of Bcr-Abl^T315I degradation (Co-IP) [1]: mediated by CRBN E3 ubiquitin pathway
plasma concentration over time [2]: high plasma concentrations maintained over 48 h
tumor growth inhibition (TGI) ([3]; 20 mg/kg, i.p., q2d, 10 consecutive days): 90.8%
body weight loss relative to the vehicle matched controls ([3]; 20 mg/kg, i.p., q2d, during the treatment): < 5%
mortality ([3]; during the treatment): no mortality
tumor growth (in words) ([3]; i.p., once every two days): substantial tumor regression; also recorded: suppresses the growth
apoptosis in xenograft tumor (TUNEL) ([3]; mouse, in vivo): induced apoptosis
